This passage reports Control and inhibition results from ChEMBL document CHEMBL1129264, “Mercaptoacyl dipeptides as orally active dual inhibitors of angiotensin-converting enzyme and neutral endopeptidase” (1996).

The subject of assay [1] is Rattus norvegicus. Description: Plasma ANF Concentration in the Conscious Rat at a dose of 12.4 (p.o.) mg/kg at 4 h. Format: functional. An outline of the steps:
(§1)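 Male Sprague-Dawley rats (275-390 g) received femoral artery and vein catheters under ketamine (150 mg/kg)/acepromazine and recovered for 24 h, tethered, before study conscious. ratANF(99-126) was infused at 450 ng/kg/min iv for 5 h. Baseline blood was drawn at 60 min into the infusion, then compound was given po.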

For assay [2], the system named is Rattus norvegicus. Description: Plasma ANF Concentration in the Conscious Rat at a dose of 12.4 (p.o.) mg/kg at 0.5 h. The format is functional. In short, it runs like this: as §1
The test system of assay [3] is Rattus norvegicus. The assay is described as follows: Plasma ANF Concentration in the Conscious Rat at a dose of 12.4 (p.o.) mg/kg at 2 h. The format is functional. An outline of the steps: as §1
The target of assay [4] is T1, Angiotensin-converting enzyme (Rattus norvegicus) (UniProt P47820).
T1 sequence (whole entry): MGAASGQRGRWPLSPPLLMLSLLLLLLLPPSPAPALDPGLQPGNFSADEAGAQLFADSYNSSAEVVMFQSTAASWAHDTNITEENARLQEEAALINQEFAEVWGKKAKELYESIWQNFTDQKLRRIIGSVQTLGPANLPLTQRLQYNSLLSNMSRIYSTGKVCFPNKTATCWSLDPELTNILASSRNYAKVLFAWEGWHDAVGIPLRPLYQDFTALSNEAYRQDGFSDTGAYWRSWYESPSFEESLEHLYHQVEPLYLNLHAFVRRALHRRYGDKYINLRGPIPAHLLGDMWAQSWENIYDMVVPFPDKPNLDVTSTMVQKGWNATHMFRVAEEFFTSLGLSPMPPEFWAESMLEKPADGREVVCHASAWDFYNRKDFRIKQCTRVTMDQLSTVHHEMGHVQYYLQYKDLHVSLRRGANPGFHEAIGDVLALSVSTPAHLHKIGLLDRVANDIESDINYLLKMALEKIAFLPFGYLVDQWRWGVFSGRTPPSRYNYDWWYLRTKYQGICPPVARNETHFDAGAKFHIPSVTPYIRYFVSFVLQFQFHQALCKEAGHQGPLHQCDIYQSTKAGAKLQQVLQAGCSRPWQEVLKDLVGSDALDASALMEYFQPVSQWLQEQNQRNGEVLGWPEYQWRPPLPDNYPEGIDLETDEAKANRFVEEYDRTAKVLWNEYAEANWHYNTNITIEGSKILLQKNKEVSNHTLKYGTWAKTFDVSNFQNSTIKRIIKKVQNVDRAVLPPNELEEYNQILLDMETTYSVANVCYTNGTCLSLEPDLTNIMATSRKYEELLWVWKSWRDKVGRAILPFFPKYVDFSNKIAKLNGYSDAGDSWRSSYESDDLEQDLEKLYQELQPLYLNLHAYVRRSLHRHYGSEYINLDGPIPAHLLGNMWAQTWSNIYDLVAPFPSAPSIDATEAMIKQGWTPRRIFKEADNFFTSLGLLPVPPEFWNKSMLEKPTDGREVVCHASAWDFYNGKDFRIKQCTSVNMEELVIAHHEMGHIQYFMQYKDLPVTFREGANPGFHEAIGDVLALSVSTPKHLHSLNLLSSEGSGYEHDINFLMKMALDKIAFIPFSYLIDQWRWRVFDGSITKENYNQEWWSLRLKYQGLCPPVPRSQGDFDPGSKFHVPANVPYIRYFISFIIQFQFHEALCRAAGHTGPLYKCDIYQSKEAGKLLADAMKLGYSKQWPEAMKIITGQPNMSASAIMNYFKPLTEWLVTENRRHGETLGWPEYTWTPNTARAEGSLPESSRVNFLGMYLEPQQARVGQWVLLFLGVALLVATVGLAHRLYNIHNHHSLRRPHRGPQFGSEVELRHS
Description: Compound was tested for plasma inhibition of Angiotensin I converting enzyme activity in the conscious rat. Expressed as Inhibition of AI pressor response at 4 hr at a dose of 12.4 mg/kg po. The format is organism-based. Set-up: dose 12.4 mg/kg. An outline of the steps: (§2)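 Male conscious normotensive Sprague-Dawley rats (275-390 g), given femoral arterial and venous catheters under methohexital sodium (75 mg/kg ip) anesthesia. Next day, pressor responses to three angiotensin-I challenges (300 ng/kg iv) recorded by direct arterial pressure. Compound then dosed orally, and AI challenge repeated at set times. Each post-dose response compared with the mean of the three baseline responses, giving % inhibition.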

Assay [5] deals with T1, Angiotensin-converting enzyme (Rattus norvegicus). The assay is described as follows: Compound was tested for plasma inhibition of Angiotensin I converting enzyme activity in the conscious rat. Expressed as Inhibition of AI pressor response at 2 hr at a dose of 12.4 mg/kg po. Format: organism-based. Also on record: dose 12.4 mg/kg. In short, it runs like this:
as §2

The test system of assay [6] is Rattus norvegicus. Description: Plasma ANF Concentration in the Conscious Rat at a dose of 12.4 (p.o.) mg/kg at 1 h. The format is functional. An outline of the steps: as §1
The target of assay [7] is T1, Angiotensin-converting enzyme (Rattus norvegicus). The assay is described as follows: Compound was tested for plasma inhibition of Angiotensin I converting enzyme activity in the conscious rat. Expressed as Inhibition of AI pressor response at 1 hr at a dose of 12.4 mg/kg po. Also on record: dose 12.4 mg/kg. The format is organism-based. In short, it runs like this:
as §2

The target is the same in assay [8]. The assay is described as follows: Compound was tested for plasma inhibition of Angiotensin I converting enzyme activity in the conscious rat. Expressed as Inhibition of AI pressor response at 6 hr at a dose of 12.4 mg/kg po. The format is organism-based. Also on record: dose 12.4 mg/kg. An outline of the steps:
(§3)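 Male conscious normotensive Sprague-Dawley rats (275-390 g), prepared under methohexital sodium (75 mg/kg ip) with femoral arterial and venous catheters. The next day, pressor responses to three angiotensin-I challenges (300 ng/kg iv) were recorded. Compound was then given orally and angiotensin-I challenges were repeated at set times. Percent inhibition is relative to the mean of the three baseline responses.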

Assay [9] shares this target. Description: Compound was tested for plasma inhibition of ACE activity in the conscious rat. Expressed as Inhibition of AI pressor response at 1 hr at a dose of 12.4 mg/kg po. The format is organism-based. Also on record: dose 12.4 mg/kg. An outline of the steps:
as §2

For assay [10], the system named is Rattus norvegicus. Description: Plasma ANF Concentration in the Conscious Rat at a dose of 13.2(po)mg/kg at 2 h. The format is functional. In short, it runs like this:
as §1

Assay [11] has as its system Rattus norvegicus. The assay is described as follows: Plasma ANF Concentration in the Conscious Rat at a dose of 13.2(po)mg/kg at 0.5 h. The format is functional. In short, it runs like this:
as §1

The target in assay [12] is T1, Angiotensin-converting enzyme (Rattus norvegicus). The assay is described as follows: Compound was tested for plasma inhibition of Angiotensin I converting enzyme activity in the conscious rat. Expressed as Inhibition of AI pressor response at 4 hr at a dose of 13.2 mg/kg po. Format: organism-based. Also on record: dose 13.2 mg/kg. An outline of the steps: as §3

In assay [13] the test system is Rattus norvegicus. The assay is described as follows: Plasma ANF Concentration in the Conscious Rat at a dose of 13.2(po)mg/kg at 1 h. The format is functional. An outline of the steps: as §1
The target of assay [14] is T1, Angiotensin-converting enzyme (Rattus norvegicus). The assay is described as follows: Compound was tested for plasma inhibition of Angiotensin I converting enzyme activity in the conscious rat. Expressed as Inhibition of AI pressor response at 1 hr at a dose of 13.2 mg/kg po. Format: organism-based. Set-up: dose 13.2 mg/kg. In short, it runs like this:
as §2

For assay [15] the target is unchanged. Description: Compound was tested for plasma inhibition of Angiotensin I converting enzyme activity in the conscious rat. Expressed as Inhibition of AI pressor response at 6 hr at a dose of 13.2 mg/kg po. The format is organism-based. Set-up: dose 13.2 mg/kg. In short, it runs like this:
as §3

Assay [16] has the same target. The assay is described as follows: Compound was tested for plasma inhibition of Angiotensin I converting enzyme activity in the conscious rat. Expressed as Inhibition of AI pressor response at 2 hr at a dose of 13.2 mg/kg po. The format is organism-based. Also on record: dose 13.2 mg/kg. In short, it runs like this:
as §2

Assay [17] has as its system Rattus norvegicus. Description: Plasma ANF Concentration in the Conscious Rat at a dose of 13.2(po)mg/kg at 4 h. Format: functional. In short, it runs like this: as §1
In assay [18] the target is T1, Angiotensin-converting enzyme (Rattus norvegicus). Description: Compound was tested for plasma inhibition of Angiotensin I converting enzyme activity in the conscious rat. Expressed as Inhibition of AI pressor response at 4 hr at a dose of 13.7 mg/kg po. Format: organism-based. Set-up: dose 13.7 mg/kg. In short, it runs like this: as §3
Assay [19] shares this target. Description: Compound was tested for plasma inhibition of Angiotensin I converting enzyme activity in the conscious rat. Expressed as Inhibition of AI pressor response at 2 hr at a dose of 13.7 mg/kg po. Set-up: dose 13.7 mg/kg. Format: organism-based. An outline of the steps: as §2
Assay [20] relates to Rattus norvegicus. The assay is described as follows: Plasma ANF Concentration in the Conscious Rat at a dose of 13.7(po)mg/kg at 2 h. The format is functional. In short, it runs like this: (§4)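 Male Sprague-Dawley rats (275-390 g), catheterized in femoral artery and vein under ketamine (150 mg/kg)/acepromazine, tethered and recovered 24 h, studied conscious. Continuous iv rat ANF(99-126) infusion at 450 ng/kg/min for 5 h; baseline blood at 60 min, then oral dosing, sampling at 30-240 min.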

Assay [21] relates to Rattus norvegicus. Description: Plasma ANF Concentration in the Conscious Rat at a dose of 13.7(po)mg/kg at 4 h. The format is functional. In short, it runs like this: as §4
The test system of assay [22] is Rattus norvegicus. Description: Plasma ANF Concentration in the Conscious Rat at a dose of 13.7(po)mg/kg at 1 h. The format is functional. An outline of the steps: as §4
For assay [23], the system named is Rattus norvegicus. The assay is described as follows: Plasma ANF Concentration in the Conscious Rat at a dose of 13.7(po)mg/kg at 0.5 h. The format is functional. An outline of the steps: as §4
For assay [24], the target named is T1, Angiotensin-converting enzyme (Rattus norvegicus). Description: Compound was tested for plasma inhibition of Angiotensin I converting enzyme activity in the conscious rat. Expressed as Inhibition of AI pressor response at 6 hr at a dose of 13.7 mg/kg po. The format is organism-based. Also on record: dose 13.7 mg/kg. In short, it runs like this: as §3
Assay [25] has the same target. The assay is described as follows: Compound was tested for plasma inhibition of Angiotensin I converting enzyme activity in the conscious rat. Expressed as Inhibition of AI pressor response at 1 hr at a dose of 13.7 mg/kg po. Format: organism-based. Also on record: dose 13.7 mg/kg. In short, it runs like this: as §2

Structures are written as SMILES.

With `CCCCOC(=O)[C@H](Cc1ccc(O)cc1)NC(=O)C1(NC(=O)[C@H](SC(C)=O)C(C)C)CCCC1`, the Control in the assay on Rattus norvegicus [1] worked out at 185%; with Rattus norvegicus [2], 131%; in the assay with Rattus norvegicus [3], 178%; in the assay on Rattus norvegicus [6] it was 133%. The inhibition in assay [4] was found to be 70%; in assay [5] it was 78%; in assay [7], 76%; in assay [8], 72%.
Take `CCOC(=O)[C@H](Cc1ccc(OCC)cc1)NC(=O)C1(NC(=O)[C@H](SC(C)=O)C(C)C)CCCC1`: the inhibition turned out to be 73% in [4], 76% in [5], 88% in assay [9] and 70% in [8].
`COc1ccc(C[C@H](NC(=O)C2(NC(=O)[C@H](SC(C)=O)C(C)C)CCCC2)C(=O)OCc2cccnc2)cc1`: the Control with Rattus norvegicus [10] is reported as 260%; in the assay with Rattus norvegicus [11] it was 223%; with Rattus norvegicus [13] it was 267%; in the assay with Rattus norvegicus [17], 332%. The inhibition in [12] was 87%; in [14], 99%; in assay [15], 63%; in assay [16], 97%.
Consider `CCN(CC)C(=O)COC(=O)[C@H](Cc1ccc(OC)cc1)NC(=O)C1(NC(=O)[C@H](SC(C)=O)C(C)C)CCCC1`, for which the inhibition is 73% in assay [18], 86% in assay [19], 64% in [24] and 88% in assay [25]. Also, the Control is 215% in the assay on Rattus norvegicus [20], 264% in the assay on Rattus norvegicus [21], 187% in the assay with Rattus norvegicus [22] and 159% in the assay on Rattus norvegicus [23].

The inhibition is the drop in the measured response relative to a control, in per cent. Read a high inhibition as strong suppression.
